# Measured values: ChEMBL document CHEMBL1671807, “Structure-activity relations on [1-(3,5-difluoro-4-hydroxyphenyl)-1H-pyrrol-3-yl]phenylmethanone. The effect of methoxy substitution on aldose reductase inhibitory activity and selectivity” (Bioorg Med Chem, 2011)
# Tested on: not listed separately
# Assay: Antioxidant activity assessed as inhibition of AAPH-induced lipid peroxidation of DOPC liposomes
# Type: functional
# Conditions: not given
# Outline: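 Unilamellar DOPC liposomes, 0.8 mM final, in 20 mM phosphate buffer pH 7.4, incubated with compound at 10–300 µM and AAPH (10 mM final) at 50 °C for 80 min. Lipids extracted with CHCl3/MeOH 2:1 containing 0.05% BHT. Hydroperoxides read by the thiocyanate method at 500 nm against a cumene hydroperoxide calibration. IC50 from the linear part of the semilog inhibition plot; triplicate.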
row,IC50,SMILES
1,35.8 µM,COc1ccc(C(=O)c2cccn2-c2cc(F)c(O)c(F)c2)cc1

# Tested on: not listed separately
# Assay: Inhibition of rat kidney ALR1
# Conditions: not given
# Outline: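 Enzyme partially purified from Fischer-344 rat kidney by ammonium sulfate fractionation (40/50/75%) and DEAE treatment, with no detectable ALR2 activity. NADPH consumption followed at 340 nm with D-glucuronate substrate at 37 °C. Compounds in 10% aqueous NaHCO3, five concentrations. IC50 from least-squares fit of the linear part of the log dose–response; triplicate.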
row,IC50,SMILES
1,4.6 µM,O=C(c1ccccc1)c1cccn1-c1cc(F)c(O)c(F)c1
2,23.5 µM,COc1cccc(C(=O)c2cccn2-c2cc(F)c(O)c(F)c2)c1
3,1.61 µM,O=C(c1ccccc1)c1ccn(-c2ccc(F)c(O)c2F)c1
4,27.8 µM,COc1ccc(C(=O)c2cccn2-c2cc(F)c(O)c(F)c2)cc1
5,13.4 µM,O=C(c1ccccc1)c1ccn(-c2cc(F)c(O)c(F)c2)c1
6,> 100 µM,COc1ccc(C(=O)c2ccn(-c3cc(F)c(O)c(F)c3)c2)cc1
7,51.8 µM,COc1cccc(C(=O)c2ccn(-c3cc(F)c(O)c(F)c3)c2)c1

# Organism: Rattus norvegicus
# Assay: Selectivity index, ratio of IC50 for rat kidney ALR1 to IC50 for rat lens ALR2
# Type: tissue-based
# Conditions: Lens of camera-type eye
# Outline: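 Ratio of IC50 values: rat kidney enzyme assayed with D-glucuronate at 37 °C, rat lens enzyme with D,L-glyceraldehyde at 30 °C. Both read as NADPH consumption at 340 nm, five compound concentrations, IC50 from the linear part of the log dose–response curve, triplicate.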
row,SMILES,Ratio IC50
1,O=C(c1ccccc1)c1cccn1-c1cc(F)c(O)c(F)c1,4.3
2,COc1cccc(C(=O)c2cccn2-c2cc(F)c(O)c(F)c2)c1,19.9
3,O=C(c1ccccc1)c1ccn(-c2ccc(F)c(O)c2F)c1,1.3
4,COc1ccc(C(=O)c2cccn2-c2cc(F)c(O)c(F)c2)cc1,71.6
5,O=C(c1ccccc1)c1ccn(-c2cc(F)c(O)c(F)c2)c1,33.8
6,COc1ccc(C(=O)c2ccn(-c3cc(F)c(O)c(F)c3)c2)cc1,> 4
7,COc1cccc(C(=O)c2ccn(-c3cc(F)c(O)c(F)c3)c2)c1,5.2

# Tested on: not listed separately
# Assay: Inhibition of glucose-induced sorbitol accumulation in rat lens at 100 uM (Rbv = 643.5+/-133 nmol/g)
# Type: functional, Lens of camera-type eye
# Conditions: not given
row,SMILES,Activity
1,COc1ccc(C(=O)c2cccn2-c2cc(F)c(O)c(F)c2)cc1,203.5 nmol/g

# Target: Aldo-keto reductase family 1 member B1 (Rattus norvegicus, UniProt P07943)
# Assay: Inhibition of rat lens ALR2
# Type: tissue-based, Lens of camera-type eye
# Conditions: not given
# Outline: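 Partially purified rat lens enzyme (water homogenate, supernatant after 40% ammonium sulfate). NADPH consumption read at 340 nm with D,L-glyceraldehyde as substrate at 30 °C. Compounds dissolved in 10% aqueous NaHCO3 and tested at five concentrations. IC50 from least-squares fit of the linear part of the log dose–response curve; triplicate.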
row,IC50,SMILES
1,1060 nM,O=C(c1ccccc1)c1cccn1-c1cc(F)c(O)c(F)c1
2,1180 nM,COc1cccc(C(=O)c2cccn2-c2cc(F)c(O)c(F)c2)c1
3,1260 nM,O=C(c1ccccc1)c1ccn(-c2ccc(F)c(O)c2F)c1
4,390 nM,COc1ccc(C(=O)c2cccn2-c2cc(F)c(O)c(F)c2)cc1
5,24900 nM,COc1ccc(C(=O)c2ccn(-c3cc(F)c(O)c(F)c3)c2)cc1
6,9930 nM,COc1cccc(C(=O)c2ccn(-c3cc(F)c(O)c(F)c3)c2)c1
